Test results from PubChem BioAssay AID488934 (Broad Institute, 2010).
Inconclusive results are not listed. Active and inactive are the calls of the source.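 Rule for the calls: active = compounds raising caspase signal whose fitted AC50 lies at or below the top valid dose tested; inconclusive = flat curve at 30 to 70 percent activity, or a poor fit; inactive = the rest.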

tested on: Mel501 melanoma cells, caspase-3/7 Glo luminescence, 6 h; assay: Caspase-Glo signal, Mel501 melanoma line – cell-based, human Mel501, dry powder, A1 (Bcl2A1) inhibitor project, dose response (AID 488934); settings: not given
How it was run: (§1)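 Material: human Mel501 melanoma cell line; timing: 6 h compound exposure at 37 °C, 1 h substrate incubation; detection: luminescence from DEVD-linked luciferin caspase-3/7 substrate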

| SMILES | AC50 |
| --- | --- |
| Cc1cccc(NC(=O)/C(C#N)=C/c2cn(CC(=O)NCc3ccco3)c3ccccc23)c1 | > 150 µM (inactive) |
| COc1ccc(N(C(=O)CCl)C(C(=O)NCCc2ccccc2)c2cccs2)cc1Cl (stereo not drawn) | 30.1 µM |
| Cc1c(C=O)c(C=O)c(C)n1Cc1ccccc1 | > 150 µM (inactive) |
| Cc1cc(C(=O)CCl)c(C)n1CCc1ccc(Cl)cc1 | 17.8 µM |
| Cc1c(CCOC(=O)c2ccc(N3CCOCC3)c([N+](=O)[O-])c2)sc[n+]1CC#N | 18.8 µM |
| Cc1ccc(Sc2c([N+](=O)[O-])c(=O)n(C)c3ccccc23)cc1 | 69.7 µM |

tested on: not listed separately; assay: as above; settings: Mel501 melanoma cells, caspase-3/7 Glo luminescence, 6 h; at 135 µM (top of the series)
How it was run: as §1

| SMILES | caspase activation |
| --- | --- |
| CC(=O)N[C@H]1[C@H](O[C@H]2CC[C@@]3(C)C(CC[C@]4(C)C3CC=C3[C@@H]5CC(C)(C)CC[C@]5(C(=O)OC5OCC(O)C(O)C5O)C(O)C[C@]34C)C2(C)C)O[C@H](COC2OCC(O)C(OC3OCC(O)C(O)C3O)C2O)[C@@H](O[C@@H]2O[C@@H](C)[C@H](O)[C@@H](O)[C@H]2O[C@@H]2O[C@@H](C)[C@H](O)[C@@H](O)[C@H]2O)[C@@H]1O (stereo partly drawn) | -0.618% (inactive) |

same assay, conditions: Mel501 melanoma cells, caspase-3/7 Glo luminescence, 6 h; at 150 µM (top of the series)

| SMILES | caspase activation |
| --- | --- |
| C=C1[C@@H](C)[C@H]2[C@H](Cc3ccccc3)NC(=O)[C@]23OC(=O)/C=C\[C@H](O)CCC[C@@H](C)C/C=C/[C@H]3[C@@H]1O | 0.77% (inactive) |
| CCOC(=O)CSC1=N/C(=C/c2ccc(-n3cncn3)cc2)C(=O)N1C(C)=O | 0.822% (inactive) |
| CC(C)(C)n1nc(-c2ccc(Cl)cc2)c2c(N)ncnc21 | 2.25% (inactive) |
| Nc1nc(F)nc2c1ncn2[C@@H]1O[C@H](CO)[C@@H](O)[C@H]1O | 0.438% (inactive) |
| COc1cc(/C=C(/C#N)c2nc3ccccc3[nH]2)ccc1OCC(=O)Nc1ccccc1C(C)C | 1.07% (inactive) |
| COc1cccc(C(=O)C(C#N)=C(SC)SC)c1 | -0.394% (inactive) |
| Cn1c(=NC(=O)CCl)sc2ccccc21 | 0.601% (inactive) |
| O=C(Oc1cccc(/C=N/Nc2nc(Nc3ccccc3)nc(N3CCOCC3)n2)c1)c1ccco1 | 0.28% (inactive) |
| C=C1[C@@H](C)[C@H]2[C@H](Cc3ccccc3)NC(=O)[C@]23[C@H](OC(C)=O)/C=C/[C@](C)(O)C(=O)[C@@H](C)C/C=C/[C@H]3[C@@H]1O | 0.757% (inactive) |
| CCc1cc2c(=O)c(-c3cnn(-c4ccccc4)c3)c(C)oc2cc1OCC(=O)Nc1cccc(C)c1 | 0.716% (inactive) |
| CCc1nnc(NC(=O)c2nc(S(=O)(=O)Cc3ccccc3)ncc2Cl)s1 | -0.521% (inactive) |
| O=C(CCl)N=c1sccn1Cc1ccccc1Cl | 2.16% (inactive) |
| C/C1=C/C(=O)O[C@@H]2C[C@@H](CC[C@H](C)/C=C\CC1)O[C@@](O)(C1CSC(=O)N1)C2 (stereo partly drawn) | 0.0337% (inactive) |
| Cc1ccc(CS(=O)(=O)c2ncc(Cl)c(C(=O)Nc3nnc(C(C)C)s3)n2)cc1 | -1.79% (inactive) |
| CCSc1nnc(NC(=O)c2nc(S(=O)(=O)Cc3ccc(F)cc3)ncc2Cl)s1 | -2.12% (inactive) |
| Cc1cccc(CS(=O)(=O)c2ncc(Cl)c(C(=O)Nc3nnc(C(C)C)s3)n2)c1 | -1.69% (inactive) |
